From ChEMBL document CHEMBL1140844, “2-[(3-Methoxyphenylethyl)phenoxy]-based ABCB1 inhibitors: effect of different basic side-chains on their biological properties” (J Med Chem, 2008)

How the values were obtained:
[1] = target: T1, ATP-dependent translocase ABCB1 (Homo sapiens, UniProt P08183); assay: Inhibition of ABCB1 in human Caco-2 cells assessed as ATPase activation at 100 uM after 2 hrs; assay type: cell-based; details: caco-2, 2 h
Method in brief: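 Caco-2 cells seeded at 2 × 10⁴ cells/well and held overnight at 37 °C, 5% CO2. Exposed to compound in complete medium for 2 h at 37 °C. Cells then lysed and ATP read by luciferase luminescence after 10 min dark adaptation. Tested at 100 µM; a positive response is reported as a percentage.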

[2] = target: T1, ATP-dependent translocase ABCB1; assay: Inhibition of ABCB1-mediated [3H]vinblastine transportation in human Caco-2 cells; assay type: cell-based
Method in brief: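 Caco-2 monolayers grown 21 days (TEER >800 Ω × cm²). 20 nM [3H]vinblastine added to the basolateral side with or without compound (200 nM–400 µM) for 120 min at 37 °C. Appearance on the apical side measured by scintillation counting. IC50 from nonlinear fit. Mean of three experiments, triplicate samples.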

[3] = target: T1, ATP-dependent translocase ABCB1; assay: Inhibition of ABCB1 transfected in MDCK cells assessed as increase in calcein-AM accumulation; assay type: cell-based
[4] = target: T2, 5-hydroxytryptamine receptor 1A (Homo sapiens, UniProt P08908); assay: Displacement of [3H]8-OH-DPAT from human cloned 5-HT1A receptor expressed in human HeLa cells; assay type: cell-based
T2 sequence (P08908 whole entry): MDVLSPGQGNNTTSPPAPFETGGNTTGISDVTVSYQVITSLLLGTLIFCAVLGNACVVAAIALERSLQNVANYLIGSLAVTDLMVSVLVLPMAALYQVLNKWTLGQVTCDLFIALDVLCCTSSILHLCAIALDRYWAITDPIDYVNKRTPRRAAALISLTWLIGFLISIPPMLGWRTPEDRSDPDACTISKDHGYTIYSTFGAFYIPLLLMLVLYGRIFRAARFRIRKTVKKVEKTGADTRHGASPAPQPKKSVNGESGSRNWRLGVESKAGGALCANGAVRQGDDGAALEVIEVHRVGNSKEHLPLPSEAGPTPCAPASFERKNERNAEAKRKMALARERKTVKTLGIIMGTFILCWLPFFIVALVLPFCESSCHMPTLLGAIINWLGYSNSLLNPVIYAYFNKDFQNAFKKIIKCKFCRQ
Method in brief: (§1)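 Compounds at 0.1 nM–10 µM in 50 mM Tris-HCl pH 7.4, 5 mM MgSO4, 120 min at 37 °C. Filtered on PEI-soaked GF/C. Nonspecific binding with 10 µM 8-OH-DPAT. […] Mean of three experiments, triplicate samples.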

D(2) dopamine receptor [5] = target: T3, D(2) dopamine receptor (Homo sapiens, UniProt P14416); assay: Displacement of [3H]spiroperidol from human cloned dopaminergic D2 receptor expressed in rat C6 cells; assay type: cell-based
T3 sequence (P14416 whole entry): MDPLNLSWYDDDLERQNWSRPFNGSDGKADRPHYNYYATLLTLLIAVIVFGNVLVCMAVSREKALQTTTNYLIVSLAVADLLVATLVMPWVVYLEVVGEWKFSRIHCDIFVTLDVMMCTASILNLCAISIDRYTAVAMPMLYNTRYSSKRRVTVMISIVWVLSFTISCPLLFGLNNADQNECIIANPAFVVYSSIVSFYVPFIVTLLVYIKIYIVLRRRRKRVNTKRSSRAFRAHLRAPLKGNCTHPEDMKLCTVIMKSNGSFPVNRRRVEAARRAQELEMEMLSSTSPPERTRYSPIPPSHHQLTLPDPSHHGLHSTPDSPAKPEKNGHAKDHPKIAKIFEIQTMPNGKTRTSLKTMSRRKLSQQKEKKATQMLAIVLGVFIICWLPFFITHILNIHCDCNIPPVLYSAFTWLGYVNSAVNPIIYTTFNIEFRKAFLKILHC

Caco-2 = assay: Ratio of apparent permeability from basolateral to apical over apical to basolateral side of human Caco-2 cells after 120 mins by UV-visible spectroscopy; details: caco-2, 2 h
[6] = target: T4, 5-hydroxytryptamine receptor 1A (Homo sapiens) (UniProt P08908); assay: Displacement of [3H]8-OH-DPAT from human cloned 5-HT1A receptor expressed in human HeLa cells at 10 uM; assay type: cell-based; method in brief: as §1
T4 sequence (whole entry): T2 sequence (P08908 whole entry)

D(2) dopamine receptor [7] = target: T3, D(2) dopamine receptor; assay: Displacement of [3H]spiroperidol from human cloned dopaminergic D2 receptor expressed in rat C6 cells at 10 uM; assay type: cell-based
Method in brief: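 Buffer was 50 mM Tris, 10 mM MgCl2, 1 mM EDTA, pH 7.4. Incubated 60 min at 27 °C, then filtered on PEI-soaked GF/C. Nonspecific binding with 10 µM haloperidol.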

ABCB1 = ABCB1 (Homo sapiens, UniProt P08183); assay: Activation of ABCB1 in human Caco-2 cells assessed as ATPase activation at 100 uM after 2 hrs
Chain of ABCB1 (P08183 whole entry): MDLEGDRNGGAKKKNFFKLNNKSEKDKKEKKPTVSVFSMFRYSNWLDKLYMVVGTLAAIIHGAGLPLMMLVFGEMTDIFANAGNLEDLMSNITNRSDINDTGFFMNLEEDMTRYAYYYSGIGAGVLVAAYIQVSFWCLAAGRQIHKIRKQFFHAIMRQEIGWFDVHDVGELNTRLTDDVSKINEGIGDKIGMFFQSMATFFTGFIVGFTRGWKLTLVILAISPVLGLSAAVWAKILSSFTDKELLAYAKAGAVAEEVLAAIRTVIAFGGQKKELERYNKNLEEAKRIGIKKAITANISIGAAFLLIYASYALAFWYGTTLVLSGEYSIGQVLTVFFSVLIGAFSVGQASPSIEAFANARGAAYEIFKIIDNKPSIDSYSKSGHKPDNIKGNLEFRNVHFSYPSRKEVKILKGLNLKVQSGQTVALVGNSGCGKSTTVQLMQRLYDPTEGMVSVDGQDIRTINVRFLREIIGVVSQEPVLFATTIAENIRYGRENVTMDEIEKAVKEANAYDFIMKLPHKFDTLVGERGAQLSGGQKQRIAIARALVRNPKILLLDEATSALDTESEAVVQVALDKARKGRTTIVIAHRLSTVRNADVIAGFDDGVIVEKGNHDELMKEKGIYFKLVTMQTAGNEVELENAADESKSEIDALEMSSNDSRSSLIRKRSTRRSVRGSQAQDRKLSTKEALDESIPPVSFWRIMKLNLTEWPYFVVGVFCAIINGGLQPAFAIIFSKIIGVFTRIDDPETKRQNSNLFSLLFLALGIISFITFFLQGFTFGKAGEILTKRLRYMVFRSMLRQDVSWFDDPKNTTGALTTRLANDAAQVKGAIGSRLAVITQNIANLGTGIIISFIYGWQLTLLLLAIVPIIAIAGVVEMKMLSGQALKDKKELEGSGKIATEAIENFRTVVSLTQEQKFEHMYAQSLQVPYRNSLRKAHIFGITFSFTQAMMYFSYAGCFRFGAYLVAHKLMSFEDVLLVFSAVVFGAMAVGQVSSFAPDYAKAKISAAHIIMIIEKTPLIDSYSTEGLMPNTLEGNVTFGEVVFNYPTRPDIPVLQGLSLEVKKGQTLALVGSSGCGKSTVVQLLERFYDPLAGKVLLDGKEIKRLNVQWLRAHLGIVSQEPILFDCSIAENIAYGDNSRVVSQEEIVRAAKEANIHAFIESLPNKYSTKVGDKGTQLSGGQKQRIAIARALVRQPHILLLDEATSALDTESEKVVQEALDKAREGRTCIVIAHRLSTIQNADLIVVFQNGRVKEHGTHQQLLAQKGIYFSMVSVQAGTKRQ

T1 sequence (P08183 whole entry): as above

Row | Compound | Activity [1] | IC50 [2] [nM] | IC50 [3] [nM] | Ki [4] [nM] | Ki (D(2) dopamine receptor [5]) [nM] | Ratio (Caco-2) | inhibition [6] [%] | inhibition (D(2) dopamine receptor [7]) [%] | activation at 2 h, 100 µM (ABCB1) [%]
1 | COc1cccc(CCc2ccccc2OCCCN2CCc3ccccc3C2)c1 | Not Active | 500 | 1140 | 1120 | 114 | 6.3 | – | – | –
2 | COc1cc2c(cc1OC)CN(CCc1ccc(NC(=O)c3cccc4c(=O)c5cccc(OC)c5[nH]c34)cc1)CC2 | Not Active | – | – | – | – | – | – | – | –
3 | COc1cccc(CCc2ccccc2OCCCCCN2CCN(c3cccc(Cl)c3)CC2)c1 | Not Active | – | – | > 5000 | > 1000 | – | 14 | 25 | –
4 | COc1cccc(CCc2ccccc2OCCN2CCN(c3cccc(C(F)(F)F)c3)CC2)c1 | Not Active | 40000 | – | 1410 | > 1000 | 2.6 | – | 31 | –
5 | COc1cccc(CCc2ccccc2OCCCCN2CCc3ccccc3C2)c1 | Not Active | – | – | 1330 | > 1000 | – | – | 48 | –
6 | COc1cccc(CCc2ccccc2OCCCN2CCN(c3cccc(Cl)c3)CC2)c1 | Not Active | 2500 | – | 1130 | 298 | 6.8 | – | – | –
7 | COc1cccc(CCc2ccccc2OCCCCN2CCN(c3ccc(F)cc3)CC2)c1 | – | – | – | > 5000 | 1320 | – | 47 | – | 25
8 | COc1cccc(CCc2ccccc2OCCCCN2CCc3cc(OC)c(OC)cc3C2)c1 | Not Active | 190 | 160 | > 5000 | > 1000 | 5.8 | 18 | 40 | –
9 | COc1cccc(CCc2ccccc2OCCCN2CCN(c3ccc(F)cc3)CC2)c1 | – | – | – | 800 | 655 | – | – | – | 38
10 | COc1cccc(CCc2ccccc2OCCCCCN2CCc3ccccc3C2)c1 | Not Active | 3170 | – | > 5000 | > 1000 | 7.3 | 15 | 16 | –
11 | COc1cccc(CCc2ccccc2OCCN2CCN(c3ccccc3OC)CC2)c1 | – | 25000 | – | 1240 | 427 | 6.8 | – | – | 10
12 | COc1cccc(CCc2ccccc2OCCN2CCN(C)CC2)c1 | Not Active | 800 | 7760 | > 5000 | 178 | 6.8 | 48 | – | –
13 | COc1cccc(CCc2ccccc2OCCCCCN2CCN(c3ccc(F)cc3)CC2)c1 | – | – | – | > 5000 | 847 | – | 27 | – | 40
14 | COc1cccc(CCc2ccccc2OCCCN2CCc3cc(OC)c(OC)cc3C2)c1 | Not Active | 140 | 90 | > 5000 | > 1000 | 4.3 | 36 | 35 | –
15 | COc1cccc(CCc2ccccc2OCCCCN2CCN(c3cccc(Cl)c3)CC2)c1 | Not Active | 1800 | – | 1310 | > 1000 | 5.1 | – | 35 | –
16 | COc1cccc(CCc2ccccc2OCCN2CCN(c3ncccn3)CC2)c1 | Not Active | – | – | 656 | 629 | – | – | – | –
17 | COc1cccc(CCc2ccccc2OCCCN2CCN(c3ncccn3)CC2)c1 | Not Active | 1200 | – | 331 | 20 | 131 | – | – | –
18 | COc1cccc(CCc2ccccc2OCCCCCN2CCN(c3ccccc3OC)CC2)c1 | – | 1270 | – | > 5000 | > 1000 | 5.2 | 14 | 35 | 15
19 | COc1cccc(CCc2ccccc2OCCN2CCN(c3cccc(Cl)c3)CC2)c1 | Not Active | 3200 | – | 686 | > 1000 | 3.6 | – | 43 | –
20 | COc1cccc(CCc2ccccc2OCCCN2CCN(C)CC2)c1 | Not Active | 2500 | – | > 5000 | 565 | 4.7 | 40 | – | –
21 | COc1cccc(CCc2ccccc2OCCN2CCc3ccccc3C2)c1 | Not Active | 12000 | – | 1310 | > 1000 | 7.2 | – | 35 | –
22 | COc1cccc(CCc2ccccc2OCCCCN2CCN(c3ccccc3OC)CC2)c1 | – | 5800 | – | 1090 | 67 | 3.9 | – | – | 54
23 | COc1cccc(CCc2ccccc2OCCCN2CCN(c3cccc(C(F)(F)F)c3)CC2)c1 | Not Active | 6500 | – | 2870 | 1410 | 4.4 | – | – | –
24 | COc1cccc(CCc2ccccc2OCCN2CCN(c3ccc(F)cc3)CC2)c1 | – | 10000 | – | 783 | > 1000 | 2.2 | – | 38 | 10
25 | COc1cccc(CCc2ccccc2OCCCCCN2CCN(C)CC2)c1 | Not Active | 6820 | – | > 5000 | > 1000 | 2.5 | 24 | 26 | –
26 | COc1cccc(CCc2ccccc2OCCCCCN2CCN(c3ncccn3)CC2)c1 | Not Active | 1720 | – | > 5000 | > 1000 | 7.1 | 38 | 24 | –
27 | COc1cccc(CCc2ccccc2OCCCN2CCN(c3ccccc3OC)CC2)c1 | – | 14000 | – | 756 | 6.3 | 8.1 | – | – | 20
